Reference: PMC8516733 (Biomedicine & pharmacotherapy = Biomedecine & …, 2021)
Several values for one entry are separate records, joined by “and”; a condition that tells them apart may be missing. Equal values may be shown once. Entries after “also recorded” stand apart in the source; their conditions may differ.

What was measured:
[1] = target: T1, cloned rat kappa opioid receptors (Rattus norvegicus, UniProt P34975); experiment: cell-based; assay type: cell-based
[2] = target: T1, cloned rat kappa opioid receptors; assay type: biochemical
[3] = target: cloned rat κappa opioid receptors (Rattus norvegicus, UniProt P34975); experiment: Adenylyl cyclase assay; assay type: cell-based; conditions: relative to Dyn (1–13)NH2; 50 μM forskolin
cloned rat κappa opioid receptors, sequence (P34975 whole entry): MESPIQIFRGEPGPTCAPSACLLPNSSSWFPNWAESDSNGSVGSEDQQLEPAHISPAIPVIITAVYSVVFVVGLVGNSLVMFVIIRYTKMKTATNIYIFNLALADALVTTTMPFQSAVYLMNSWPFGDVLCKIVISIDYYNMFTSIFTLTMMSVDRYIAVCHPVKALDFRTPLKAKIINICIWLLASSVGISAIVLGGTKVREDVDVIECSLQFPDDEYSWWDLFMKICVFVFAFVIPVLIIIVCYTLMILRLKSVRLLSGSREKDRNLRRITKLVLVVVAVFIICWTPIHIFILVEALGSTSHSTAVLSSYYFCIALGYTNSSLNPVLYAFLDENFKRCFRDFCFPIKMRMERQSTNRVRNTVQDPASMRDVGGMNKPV
In short: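 CHO cells stably expressing the receptor were washed twice in F12 medium and labelled for 4 h with 12 μCi [3H]adenine. They were then incubated 40 min at 37 °C with forskolin, peptidase inhibitors (10 μM bestatin, 30 μM captopril, 50 μM l-leucyl-l-leucine) and test compound at 0.1–10,000 nM in 10-fold steps. The reaction was stopped with SDS/cAMP, then perchloric acid. [3H]cAMP was counted by scintillation, with [14C]cAMP used for recovery and crossover correction.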

KOR = conditions: cited from earlier work; for Duration of action in vivo: after a single dose

T1 sequence (P34975 whole entry): as above

Compound | Efficacy, FMP blue [1] | Efficacy, [35S]GTPγS [2] | Efficacy, adenylyl cyclase [3] | Effect of the compound alone on FMP fluorescence [1] | also measured
[N-Benzyl-Tyr^1,Dap(Ac)^8]Dyn A(1–11) amide [JVA 3416] | 0.48 and 0.48 ± 0.10 | 0.26 ± 0.06 | 1.0 | – | –
[N-Allyl-Tyr^1]zyklophin [JVA 3419] | 0.15 ± 0.04 | 0.07 ± 0.17 | 0.33 | – | –
CC(C)[C@@H](CN1CC[C@@](C)(c2cccc(O)c2)[C@@H](C)C1)NC(=O)[C@H]1Cc2ccc(O)cc2CN1 [JDTic] | – | – | – | – | Duration of action in vivo (KOR): lasting weeks after a single dose
[N-BenzylTyr^1,cyclo(D-Asp^5,Dap^8]Dyn (1–11) amide [Zyklophin] | 0 | 0 | 0.23 | Neither zyklophin nor nor-BNI alone influenced FMP fluorescence; also recorded: did not elicit a significant reduction in FMP fluorescence | Kb ([1]; read-out: KB from Schild regression, antagonism of U50,488): 0.564 µM; Duration of antagonism (KOR; after systemic administration): less than 12 h
CC(C)=CCN1CCC2(C)c3cc(O)ccc3CC1C2C (stereo not drawn) [Pentazocine, pentazocine] | – | – | – | – | Efficacy (relative) [1]: 0.44 ± 0.04; IC50 [1]: 0.0266 µM
CC1C2Cc3ccc(O)cc3C1(C)CCN2CC1CC1 (single isomer, unassigned; (+)) [(+)-Cyclazocine, (+)-cyclazocine] | – | – | – | did not affect FMP fluorescence | –
[N-Methyl-Tyr^1]zyklophin [JVA 3418] | 0.14 ± 0.03 | 0.10 ± 0.10 | 0.58 | – | –
Oc1ccc2c3c1O[C@H]1c4[nH]c5c(c4C[C@@]4(O)[C@@H](C2)N(CC2CC2)CC[C@]314)C[C@@]1(O)[C@H]2Cc3ccc(O)c4c3[C@@]1(CCN2CC1CC1)[C@H]5O4 [nor-BNI, nor-binaltorphimine] | – | – | – | Neither zyklophin nor nor-BNI alone influenced FMP fluorescence | Duration of action in vivo (KOR): lasting weeks after a single dose
zyklophin-(1–8) [JVA 3413] | 0.22 ± 0.04 | 0.07 ± 0.14 | 0.35 | – | –
